The source made the active and inactive calls. The calls are words filed in the database; no cut-off is given here.
Legend:
dsDNA [1] = test: Stabilization of 5'-FAM and 3'-TAMRA-labeled dsDNA (unknown origin) assessed as change in melting temperature at 5 uM by FRET assay; type: nucleic-acid assay
Procedure, shortened: (§1)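 FRET melting of dual-labelled (5′-FAM/3′-TAMRA) promoter quadruplexes or duplex in 60 mM potassium cacodylate buffer, pH 7.4. ΔTm is taken against ligand-free Tm. The ligand was tested across a concentration series. Maximum measurable Tm is 93 °C.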

dsDNA [2] = test: Stabilization of 5'-FAM and 3'-TAMRA-labeled dsDNA (unknown origin) assessed as change in melting temperature at 1 uM by FRET assay; type: nucleic-acid assay; procedure, shortened: as §1
HeLa [3] = test: Induction of apoptosis in human HeLa cells assessed as viable cell level at 5 uM incubated for 24 hrs by Annexin V-FITC staining based flow cytometry; type: functional
Quadruplex DNA [4] = test: Stabilization of 5'-FAM and 3'-TAMRA-labeled c-KIT2 G-quadruplex (unknown origin) assessed as change in melting temperature at 1 uM by FRET assay; type: nucleic-acid assay; conditions: unidentified; procedure, shortened: as §1
Quadruplex DNA [5] = test: Stabilization of c-MYC G-quadruplex in human HeLa cells assessed as reduction in c-MYC mRNA level at 5 uM incubated for 24 hrs by RT-PCR method; type: cell-based; parameters: scale not given: the % may be the effect or the level left
Procedure, shortened: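 qRT-PCR on HeLa cells treated 24 h at 1.0, 2.5 or 5.0 μM. c-MYC mRNA was normalised to GAPDH and compared with 0.1% DMSO-treated control.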

dsDNA [6] = test: Binding affinity to dsDNA (unknown origin) in 10 mM Tris.HCl buffer containing 100 mM KCl at pH 7.4 by UV/Visible spectroscopy; type: nucleic-acid assay
Quadruplex DNA [7] = test: Stabilization of c-MYC G-quadruplex in human HeLa cells assessed as reduction in c-MYC mRNA level at 5 uM incubated for 24 hrs by Western blot method; type: cell-based; parameters: scale not given: the % may be the effect or the level left; conditions: in the assay text read “c-MYC protein level” for “c-MYC mRNA level”
Procedure, shortened: (§2)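 Western blot of HeLa lysates after 24 h at 1, 2.5 or 5 μM, with DMSO control. c-MYC was probed, GAPDH served as loading control, and bands were quantified by densitometry.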

HeLa [8] = test: Cytotoxicity against human HeLa cells incubated for 24 hrs by MTT assay; type: functional, cell-based
Procedure, shortened: (§3)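 MTT growth-inhibition assay in HeLa, A549 and mouse C2C12 cells. Cells given 0.1% DMSO served as control. IC50 values were reported.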

Quadruplex DNA [9] = test: Binding affinity to c-MYC G-quadruplex (unknown origin) assessed as induction of line broadening of imino protons by 1H-NMR spectroscopy; type: nucleic-acid assay; conditions: unidentified
Procedure, shortened: (§4)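 1D 1H NMR of c-MYC quadruplex DNA at different ligand:DNA ratios, monitoring imino and aromatic regions against partial signal assignments. Chemical shift perturbation or line broadening was noted separately at ratios below 1 and at ratios of 1 or above.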

HeLa [10] = test: Cell cycle arrest in human HeLa cells assessed as accumulation at G0/G1 phase at 5 uM incubated for 24 hrs by propidium iodide staining based flow cytometry (reference value: 61.5%); type: functional
Quadruplex DNA [11] = test: Binding affinity to pre-annealed k-RAS G-quadruplex (unknown origin) in 100 mM KCl, 10 mM Tris.HCl at pH 7.4 by fluorescence spectroscopy relative to untreated control; type: nucleic-acid assay, unidentified
Procedure, shortened: (§5)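 Fluorescence titration in 100 mM KCl, 10 mM Tris·HCl, pH 7.4. Excitation was 350 nm and emission was read at the 430 nm maximum. Ligand (1 μM for c-MYC) was titrated with increasing quadruplex or ds DNA, up to 20 equiv. Change in intensity was scored, and Kd was derived from the titration curves.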

Quadruplex DNA [12] = test: Binding affinity to pre-annealed c-MYC G-quadruplex (unknown origin) assessed as hypochromacity at 20 uM in 10 mM Tris.HCl buffer containing 100 mM KCl at pH 7.4 by UV/Visible spectroscopy; type: nucleic-acid assay; conditions: unidentified
Procedure, shortened: (§6)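 UV–vis titration of 20 μM ligand with preannealed c-MYC quadruplex (0–1.4 equiv) in 100 mM KCl, 10 mM Tris·HCl, pH 7.4. Hypochromicity was followed at the 362 nm ligand band, because the 298 nm band overlaps DNA absorbance. Kd was fitted with the Hill 1 equation.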

C2C12 = test: Cytotoxicity against mouse C2C12 cells incubated for 24 hrs by MTT assay; type: cell-based; conditions: C2C12, 24 h; procedure, shortened: as §3
Quadruplex DNA [13] = test: Binding affinity to c-MYC G-quadruplex (unknown origin) assessed as induction of chemical shift perturbations of imino protons by 1H-NMR spectroscopy; type: nucleic-acid assay; conditions: unidentified; procedure, shortened: as §4
Quadruplex DNA [14] = test: Binding affinity to pre-annealed c-KIT1 G-quadruplex (unknown origin) in 100 mM KCl, 10 mM Tris.HCl at pH 7.4 by fluorescence spectroscopy relative to untreated control; type: nucleic-acid assay, unidentified; procedure, shortened: as §5
[15] = Drug localization in nucleus of human HeLa cells at 5 uM incubated for 2 hrs by fluorescence microscopy; type: ADME, subcellular
Procedure, shortened: (§7)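 Intrinsic ligand fluorescence imaged by fluorescence microscopy in HeLa cells after 2 h at 5.0 μM. Merged images were used to assign nuclear versus cytoplasmic localisation.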

HeLa [16] = test: Induction of apoptosis in human HeLa cells assessed as early apoptotic cells level at 5 uM incubated for 24 hrs by Annexin V-FITC staining based flow cytometry (reference value: 1.1%); type: functional
Quadruplex DNA [17] = test: Effect on parallel topology of c-MYC G-quadruplex (unknown origin) at 0 to 5 equivalent by CD spectroscopy; type: nucleic-acid assay; conditions: unidentified
[18] = Drug localization in cytoplasm of human HeLa cells at 5 uM incubated for 2 hrs by fluorescence microscopy; type: ADME, subcellular; procedure, shortened: as §7
HeLa [19] = test: Cell cycle arrest in human HeLa cells assessed as accumulation at subG1 phase at 5 uM incubated for 24 hrs by propidium iodide staining based flow cytometry (reference value: 2.2%); type: functional
Quadruplex DNA [20] = test: Stabilization of 5'-FAM and 3'-TAMRA-labeled c-MYC G-quadruplex (unknown origin) assessed as change in melting temperature at 3 uM by FRET assay; type: nucleic-acid assay; conditions: unidentified; procedure, shortened: as §1
dsDNA [21] = test: Binding affinity to 20 equivalents of dsDNA (unknown origin) in 100 mM KCl, 10 mM Tris.HCl at pH 7.4 by fluorescence spectroscopy relative to untreated control; type: nucleic-acid assay; procedure, shortened: as §5
Quadruplex DNA [22] = test: Binding affinity to pre-annealed c-KIT2 G-quadruplex (unknown origin) in 100 mM KCl, 10 mM Tris.HCl at pH 7.4 by fluorescence spectroscopy relative to untreated control; type: nucleic-acid assay, unidentified; procedure, shortened: as §5
Quadruplex DNA [23] = test: Stabilization of 5'-FAM and 3'-TAMRA-labeled c-MYC G-quadruplex (unknown origin) assessed as change in melting temperature at 1 uM in presence of 100 nM to 10 uM dsDNA by FRET assay; type: nucleic-acid assay; conditions: unidentified
HeLa [24] = test: Effect on GAPDH protein expression in human HeLa cells at 1 to 5 uM incubated for 24 hrs by Western blot method; type: ADME, cell-based; procedure, shortened: as §2
Quadruplex DNA [25] = test: Stabilization of 5'-FAM and 3'-TAMRA-labeled c-MYC G-quadruplex (unknown origin) assessed as change in melting temperature at 1 uM by FRET assay; type: nucleic-acid assay; conditions: unidentified; procedure, shortened: as §1
Quadruplex DNA [26] = test: Stabilization of 5'-FAM and 3'-TAMRA-labeled k-RAS G-quadruplex (unknown origin) assessed as change in melting temperature at 1 uM in presence of 100 nM to 10 uM dsDNA by FRET assay; type: nucleic-acid assay; conditions: unidentified
HeLa [27] = test: Induction of apoptosis in human HeLa cells assessed as late apoptotic cells level at 5 uM incubated for 24 hrs by Annexin V-FITC staining based flow cytometry (reference value: 0.8%); type: functional
Quadruplex DNA [28] = test: Stabilization of 5'-FAM and 3'-TAMRA-labeled c-KIT2 G-quadruplex (unknown origin) assessed as change in melting temperature at 1 uM in presence of 100 nM to 10 uM dsDNA by FRET assay; type: nucleic-acid assay; conditions: unidentified
HeLa [29] = test: Cell cycle arrest in human HeLa cells assessed as accumulation at G2/M phase at 5 uM incubated for 24 hrs by propidium iodide staining based flow cytometry (reference value: 25.5%); type: functional
HeLa [30] = test: Effect on GAPDH mRNA expression in human HeLa cells at 1 to 5 uM incubated for 24 hrs by RT-PCR method; type: ADME, cell-based
Quadruplex DNA [31] = test: Binding affinity to pre-annealed c-MYC G-quadruplex (unknown origin) in 100 mM KCl, 10 mM Tris.HCl at pH 7.4 by fluorescence spectroscopy relative to untreated control; type: nucleic-acid assay, unidentified; procedure, shortened: as §5
unidentified [32] = test: Selectivity for 5'-FAM and 3'-TAMRA-labeled c-MYC G-quadruplex (unknown origin) over 5'-FAM and 3'-TAMRA-labeled c-KIT2 G-quadruplex (unknown origin)
Quadruplex DNA [33] = test: Stabilization of 5'-FAM and 3'-TAMRA-labeled k-RAS G-quadruplex (unknown origin) assessed as change in melting temperature at 1 uM by FRET assay; type: nucleic-acid assay; conditions: unidentified; procedure, shortened: as §1
Quadruplex DNA [34] = test: Stabilization of 5'-FAM and 3'-TAMRA-labeled c-KIT1 G-quadruplex (unknown origin) assessed as change in melting temperature at 1 uM by FRET assay; type: nucleic-acid assay; conditions: unidentified; procedure, shortened: as §1
HeLa [35] = test: Induction of apoptosis in human HeLa cells assessed as necrotic cells level at 5 uM incubated for 24 hrs by Annexin V-FITC staining based flow cytometry (reference value: 0.1%); type: functional
unidentified [36] = test: Selectivity for 5'-FAM and 3'-TAMRA-labeled c-MYC G-quadruplex (unknown origin) over 5'-FAM and 3'-TAMRA-labeled k-RAS G-quadruplex (unknown origin)
Quadruplex DNA [37] = test: Binding affinity to pre-annealed c-MYC G-quadruplex (unknown origin) assessed as increase in fluorescence intensity at 1 uM in 100 mM KCl, 10 mM Tris.HCl at pH 7.4 by fluorescence spectroscopy relative to untreated control; type: nucleic-acid assay; conditions: unidentified; procedure, shortened: as §5
HeLa [38] = test: Cell cycle arrest in human HeLa cells assessed as accumulation at S phase at 5 uM incubated for 24 hrs by propidium iodide staining based flow cytometry (reference value: 10.8%); type: functional
Quadruplex DNA [39] = test: Stabilization of 5'-FAM and 3'-TAMRA-labeled c-KIT1 G-quadruplex (unknown origin) assessed as change in melting temperature at 1 uM in presence of 100 nM to 10 uM dsDNA by FRET assay; type: nucleic-acid assay; conditions: unidentified
A549 = test: Cytotoxicity against human A549 cells incubated for 24 hrs by MTT assay; type: functional, cell-based; conditions: A549, 24 h; procedure, shortened: as §3
Quadruplex DNA [40] = test: Binding affinity to pre-annealed c-MYC G-quadruplex (unknown origin) in 10 mM Tris.HCl buffer containing 100 mM KCl at pH 7.4 by UV/Visible spectroscopy; type: nucleic-acid assay, unidentified; procedure, shortened: as §6
[41] = Selectivity for 5'-FAM and 3'-TAMRA-labeled c-MYC G-qudaruplex (unknown origin) over 5'-FAM and 3'-TAMRA-labeled c-KIT1 G-qudaruplex (unknown origin)

Structure (SMILES): CN(C)CCCNC(=O)c1ccc(Nc2ccc(-c3ccc(Nc4ccc(C(=O)NCCCN(C)C)cc4)c4ccccc34)c3ccccc23)cc1
- Activity (dsDNA [1]): inactive
- ΔTm (dsDNA [2]): 1 °C
- Activity (HeLa [3]): Active
- ΔTm (Quadruplex DNA [4]): 7 °C
- Activity (Quadruplex DNA [5]): 27%
- Activity (dsDNA [6]): inactive
- Activity (Quadruplex DNA [7]): 36%
- IC50 (HeLa [8]): 7.24 µM
- Activity (Quadruplex DNA [9]): Active
- Activity (HeLa [10]): 46.9%
- Kd (Quadruplex DNA [11]): 13 µM
- Activity (Quadruplex DNA [12]): 18%
- IC50 (C2C12): ≥ 40 µM
- Activity (Quadruplex DNA [13]): Active
- Kd (Quadruplex DNA [14]): 19.4 µM
- Drug uptake [15]: Active
- Activity (HeLa [16]): 37.9%
- Activity (Quadruplex DNA [17]): inactive
- Drug uptake [18]: Active
- Activity (HeLa [19]): 39.2%
- ΔTm (Quadruplex DNA [20]): 23 °C
- Activity (dsDNA [21]): inactive
- Kd (Quadruplex DNA [22]): 14.1 µM
- Activity (Quadruplex DNA [23]): Active
- Activity (HeLa [24]): Non-Toxic
- ΔTm (Quadruplex DNA [25]): 15 °C
- Activity (Quadruplex DNA [26]): Active
- Activity (HeLa [27]): 3.6%
- Activity (Quadruplex DNA [28]): Active
- Activity (HeLa [29]): 8.6%
- Activity (HeLa [30]): Non-Toxic
- Kd (Quadruplex DNA [31]): 21.4 µM
- Selectivity ratio (unidentified [32]): 3 to 5
- ΔTm (Quadruplex DNA [33]): 18 °C
- ΔTm (Quadruplex DNA [34]): 9 °C
- Activity (HeLa [35]): 0.5%
- Selectivity ratio (unidentified [36]): 3 to 5
- fold change (FC) (Quadruplex DNA [37]): 1.2
- Activity (HeLa [38]): 5.3%
- Activity (Quadruplex DNA [39]): Active
- IC50 (A549): ≥ 40 µM
- Kd (Quadruplex DNA [40]): 22.6 µM
- Selectivity ratio [41]: 3 to 5

Structure (SMILES): O=C(O)c1ccc(Nc2ccc(-c3ccc(Nc4ccc(C(=O)O)cc4)c4ccccc34)c3ccccc23)cc1
- ΔTm (dsDNA [2]): 0.5 °C
- ΔTm (Quadruplex DNA [4]): 2.8 °C
- ΔTm (Quadruplex DNA [25]): 4.5 °C
- ΔTm (Quadruplex DNA [33]): 3.8 °C
- ΔTm (Quadruplex DNA [34]): 2.5 °C
